In brackets after ≈: the same amount, converted by molar mass.
How the values were obtained:
Staphylococcus aureus [1] = assay: Antibacterial activity against Staphylococcus aureus ATCC 29213; format: functional
Summary of the method: (§1)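 Wild-type strain panel (18 Gram-positive and Gram-negative strains). Bacteria grown in Mueller-Hinton broth at 37 °C for 24 h. Exponentially growing cultures diluted in sterile liquid medium to a final inoculum of about 1 × 10⁴ CFU/mL, then exposed to increasing compound concentrations. MIC taken as the lowest concentration with no evident bacterial growth.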

[2] = Specificity Index, Ki for human thymidylate synthase/Ki for Escherichia coli thymidylate synthase
[3] = Specificity Index, Ki for human thymidylate synthase/Ki for Lactobacillus casei thymidylate synthase
Escherichia coli [4] = assay: Antibacterial activity against Escherichia coli 292; format: functional; summary of the method: as §1
Dihydrofolate reductase = target: T1, Dihydrofolate reductase (Homo sapiens, UniProt P00374); assay: Inhibition of human dihydrofolate reductase
T1 sequence (P00374 whole entry): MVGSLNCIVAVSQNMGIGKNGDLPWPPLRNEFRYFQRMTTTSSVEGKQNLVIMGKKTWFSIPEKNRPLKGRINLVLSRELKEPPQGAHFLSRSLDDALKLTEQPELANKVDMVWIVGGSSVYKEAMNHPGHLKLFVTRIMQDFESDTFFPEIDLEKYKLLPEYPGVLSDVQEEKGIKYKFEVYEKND
Summary of the method: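 Purified human DHFR assayed spectrophotometrically at 25 °C by the fall in A340 on DHF reduction. Ki from steady-state kinetics.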

Thymidylate synthase [5] = target: T2, Thymidylate synthase (Cryptococcus neoformans var. neoformans B-3501A, UniProt P0CS13); assay: Inhibition of Cryptococcus neoformans thymidylate synthase
T2 sequence (P0CS13 whole entry): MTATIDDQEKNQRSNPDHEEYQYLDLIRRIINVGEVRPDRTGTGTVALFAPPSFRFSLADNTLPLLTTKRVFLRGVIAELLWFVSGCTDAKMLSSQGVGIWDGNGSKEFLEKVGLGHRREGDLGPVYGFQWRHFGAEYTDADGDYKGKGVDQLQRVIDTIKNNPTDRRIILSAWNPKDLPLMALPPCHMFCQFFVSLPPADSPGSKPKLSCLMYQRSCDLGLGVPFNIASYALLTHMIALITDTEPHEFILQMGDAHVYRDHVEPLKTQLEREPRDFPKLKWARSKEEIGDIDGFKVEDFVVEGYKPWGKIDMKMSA

Listeria monocytogenes [6] = assay: Antibacterial activity against Listeria monocytogenes 8; format: functional; summary of the method: as §1
Thymidylate synthase [7] = target: Thymidylate synthase (Homo sapiens, UniProt P04818); assay: Inhibition of human thymidylate synthase
[8] = system: Staphylococcus saprophyticus; assay: Antibacterial activity against Staphylococcus saprophyticus ATCC 15305; format: functional; summary of the method: as §1
Citrobacter = assay: Antibacterial activity against Citrobacter 224; format: functional; summary of the method: as §1
[9] = Specificity Index, Ki for human thymidylate synthase/Ki for Cryptococcus neoformans thymidylate synthase
Summary of the method: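 Specificity index is Ki of hTS divided by Ki of the pathogen TS (LcTS, EcTS or CnTS). Each enzyme was purified to >95% and assayed spectrophotometrically at 340 nm, 20 °C. Buffer was TES 50 mM pH 7.4 with MgCl2, formaldehyde, EDTA and 2-mercaptoethanol, plus dUMP 100 µM, mTHF 140 µM and enzyme 0.07 µM.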

Staphylococcus aureus [10] = assay: Antibacterial activity against Staphylococcus aureus 341; format: functional; summary of the method: as §1
Listeria monocytogenes [11] = assay: Antibacterial activity against Listeria monocytogenes 4; format: functional; summary of the method: as §1
Enterococcus faecalis = assay: Antibacterial activity against Enterococcus faecalis ATCCC29212; format: functional; summary of the method: as §1
[12] = system: Staphylococcus haemolyticus; assay: Antibacterial activity against Staphylococcus haemolyticus ATCC 2997; format: functional; summary of the method: as §1
Listeria monocytogenes [13] = assay: Antibacterial activity against Listeria monocytogenes ATCC 4428; format: functional; summary of the method: as §1
Listeria monocytogenes [14] = assay: Antibacterial activity against Listeria monocytogenes 6; format: functional; summary of the method: as §1
Staphylococcus aureus [15] = assay: Antibacterial activity against Staphylococcus aureus 343; format: functional; summary of the method: as §1
Streptococcus = assay: Antibacterial activity against Streptococcus 42; format: functional; summary of the method: as §1
Thymidylate synthase [16] = target: T3, Thymidylate synthase (Lactobacillus casei, UniProt P00469); assay: Inhibition of Lactobacillus casei thymidylate synthase; parameters: species or system Lacticaseibacillus casei
T3 sequence (P00469 whole entry): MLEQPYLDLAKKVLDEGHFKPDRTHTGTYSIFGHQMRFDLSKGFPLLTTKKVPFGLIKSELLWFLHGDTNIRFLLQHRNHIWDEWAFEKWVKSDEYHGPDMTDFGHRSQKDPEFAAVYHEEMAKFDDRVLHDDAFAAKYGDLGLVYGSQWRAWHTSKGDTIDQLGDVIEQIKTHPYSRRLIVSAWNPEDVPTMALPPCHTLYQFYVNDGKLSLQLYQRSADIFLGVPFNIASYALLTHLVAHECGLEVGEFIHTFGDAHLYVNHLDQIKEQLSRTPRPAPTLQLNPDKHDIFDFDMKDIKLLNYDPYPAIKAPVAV

Staphylococcus aureus [17] = assay: Antibacterial activity against Staphylococcus aureus K28; format: functional; summary of the method: as §1
Listeria monocytogenes [18] = assay: Antibacterial activity against Listeria monocytogenes 5; format: functional; summary of the method: as §1
Thymidylate synthase [19] = target: Thymidylate synthase (Escherichia coli, UniProt C3SWJ7); assay: Inhibition of Escherichia coli thymidylate synthase
Escherichia coli [20] = assay: Antibacterial activity against Escherichia coli 256; format: functional; summary of the method: as §1
Homo sapiens = species on record: Homo sapiens; assay: Selectivity Index, Ki for human dihydrofolate reductase/Ki for human thymidylate synthase
Listeria monocytogenes [21] = assay: Antibacterial activity against Listeria monocytogenes 3; format: functional; summary of the method: as §1
Listeria monocytogenes [22] = assay: Antibacterial activity against Listeria monocytogenes 7; format: functional; summary of the method: as §1
Vero [23] = assay: Cytotoxicity against Vero cells measured as percent of cell growth at 6.25 mg/L relative to control by MTT assay; format: functional, Chlorocebus sabaeus
Summary of the method: (§2)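 VERO cells grown in MEM with 5% heat-inactivated (56 °C, 30 min) FCS, penicillin, streptomycin and L-glutamine. Cultures were watched for 2 days and live cells counted. Cells were then exposed to increasing compound concentrations; wells with cells only served as control. After 24 h, mitochondrial dehydrogenase activity was read by MTT. Trypan blue exclusion was also run.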

Vero [24] = assay: Cytotoxicity against Vero cells measured as percent of cell growth at 12.05 mg/L relative to control by MTT assay; format: functional, Chlorocebus sabaeus; summary of the method: as §2
Vero [25] = assay: Cytotoxicity against Vero cells measured as percent of cell growth at 3.12 mg/L relative to control by MTT assay; format: functional, Chlorocebus sabaeus; summary of the method: as §2
Vero [26] = assay: Cytotoxicity against Vero cells measured as percent of cell growth at 25 mg/L relative to control by MTT assay; format: functional, Chlorocebus sabaeus; summary of the method: as §2
Vero [27] = assay: Cytotoxicity against Vero cells measured as percent of cell growth at 50 mg/L relative to control by MTT assay; format: functional, Chlorocebus sabaeus; summary of the method: as §2
Vero [28] = assay: Cytotoxicity against Vero cells measured as percent of cell growth at 1.56 mg/L relative to control by MTT assay; format: functional, Chlorocebus sabaeus; summary of the method: as §2

Thymidylate synthase (Homo sapiens, UniProt P04818), sequence (P04818 whole entry): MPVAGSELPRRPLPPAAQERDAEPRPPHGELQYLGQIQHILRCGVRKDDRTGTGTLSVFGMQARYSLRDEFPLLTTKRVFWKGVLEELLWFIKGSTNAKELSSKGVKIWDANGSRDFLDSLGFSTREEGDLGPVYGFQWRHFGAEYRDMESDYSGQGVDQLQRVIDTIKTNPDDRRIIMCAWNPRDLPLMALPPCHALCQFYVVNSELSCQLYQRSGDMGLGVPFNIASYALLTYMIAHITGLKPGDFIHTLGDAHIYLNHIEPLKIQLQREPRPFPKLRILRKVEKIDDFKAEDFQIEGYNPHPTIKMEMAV
Thymidylate synthase (Escherichia coli, UniProt C3SWJ7), sequence (C3SWJ7 whole entry): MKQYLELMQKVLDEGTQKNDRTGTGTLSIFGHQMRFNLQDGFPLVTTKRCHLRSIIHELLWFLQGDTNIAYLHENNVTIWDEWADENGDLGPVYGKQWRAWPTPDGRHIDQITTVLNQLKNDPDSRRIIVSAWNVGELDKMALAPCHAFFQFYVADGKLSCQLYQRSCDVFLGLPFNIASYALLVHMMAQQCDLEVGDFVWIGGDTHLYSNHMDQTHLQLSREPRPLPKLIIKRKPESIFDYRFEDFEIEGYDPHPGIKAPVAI

Row | SMILES | MIC (Staphylococcus aureus [1]) [µg/mL] | Ratio Ki [2] | Ratio Ki [3] | MIC (Escherichia coli [4]) [µg/mL] | Ki (Dihydrofolate reductase) [µM] | Ki (Thymidylate synthase [5]) [µM] | MIC (Listeria monocytogenes [6]) [µg/mL] | MIC [8] [µg/mL] | MIC (Citrobacter) [µg/mL] | Ratio Ki [9] | MIC (Staphylococcus aureus [10]) [µg/mL] | MIC (Listeria monocytogenes [11]) [µg/mL] | MIC (Enterococcus faecalis) [µg/mL] | MIC (Listeria monocytogenes [13]) [µg/mL] | MIC (Listeria monocytogenes [14]) [µg/mL] | MIC (Staphylococcus aureus [15]) [µg/mL] | MIC (Streptococcus) [µg/mL] | MIC (Staphylococcus aureus [17]) [µg/mL] | MIC (Listeria monocytogenes [18]) [µg/mL] | MIC [12] [µg/mL] | other results
1 | O=C1OC(c2ccc(O)cc2)(c2ccc(O)c(Br)c2)c2cccc3cccc1c23 (centres undefined) | 10 (≈ 22.4 µM) | > 330 | > 132 | > 50 | 3.4 | 5.2 | 25 (≈ 55.9 µM) | 10 (≈ 22.4 µM) | > 50 | > 25 | 25 (≈ 55.9 µM) | 10 (≈ 22.4 µM) | 25 (≈ 55.9 µM) | 10 (≈ 22.4 µM) | 10 (≈ 22.4 µM) | 10 (≈ 22.4 µM) | 10 (≈ 22.4 µM) | 25 (≈ 55.9 µM) | 10 (≈ 22.4 µM) | 10 (≈ 22.4 µM) | Ki (Thymidylate synthase [7]): > 132 µM; Ki (Thymidylate synthase [16]): 1 µM; Ki (Thymidylate synthase [19]): 0.4 µM; MIC (Escherichia coli [20]): > 50 µg/mL; Selectivity index (Homo sapiens): < 0.02; MIC (Listeria monocytogenes [21]): 10 µg/mL (≈ 22.4 µM); MIC (Listeria monocytogenes [22]): 10 µg/mL (≈ 22.4 µM)
2 | O=C1OC(c2ccc(O)cc2)(c2ccc(O)cc2)c2ccc3ccccc3c21 |  |  |  |  | 35 | 0.6 |  |  |  |  |  |  |  |  |  |  |  |  |  |  | 
3 | O=C1OC(c2ccc(O)c(Br)c2)(c2ccc(O)c(Br)c2)c2cccc3cccc1c23 | 5 (≈ 9.5 µM) | 5 | 1 | > 50 | 15 | 13 | 5 (≈ 9.5 µM) | 5 (≈ 9.5 µM) | > 50 | 0.4 | 5 (≈ 9.5 µM) | 5 (≈ 9.5 µM) | 10 (≈ 19 µM) | 5 (≈ 9.5 µM) | 5 (≈ 9.5 µM) | 5 (≈ 9.5 µM) | 5 (≈ 9.5 µM) | 5 (≈ 9.5 µM) | 5 (≈ 9.5 µM) | 5 (≈ 9.5 µM) | Activity (Vero [23]): 100%; Activity (Vero [24]): 100%; Activity (Vero [25]): 100%; Ki (Thymidylate synthase [7]): 4.7 µM; Activity (Vero [26]): 84%; Ki (Thymidylate synthase [16]): 6.8 µM; Ki (Thymidylate synthase [19]): 0.9 µM; MIC (Escherichia coli [20]): > 50 µg/mL; Selectivity index (Homo sapiens): 3; MIC (Listeria monocytogenes [21]): 2.5 µg/mL (≈ 4.75 µM); Activity (Vero [27]): 41%; Activity (Vero [28]): 100%; MIC (Listeria monocytogenes [22]): 1 µg/mL (≈ 1.9 µM)
4 | O=C1OC(c2ccc(O)c(I)c2)(c2ccc(O)c(I)c2)c2c1ccc1ccccc21 |  | > 163 | > 123 |  | 3.9 | 4.5 |  |  |  | > 54 |  |  |  |  |  |  |  |  |  |  | Ki (Thymidylate synthase [7]): > 245 µM; Ki (Thymidylate synthase [16]): 2 µM; Ki (Thymidylate synthase [19]): 1.5 µM; Selectivity index (Homo sapiens): < 0.01

Further compounds by falling Ki (Dihydrofolate reductase), results first:

Row | MIC (Staphylococcus aureus [1]) [µg/mL] | Ratio Ki [2] | Ratio Ki [3] | MIC (Escherichia coli [4]) [µg/mL] | Ki (Dihydrofolate reductase) [µM] | Ki (Thymidylate synthase [5]) [µM] | MIC (Listeria monocytogenes [6]) [µg/mL] | MIC [8] [µg/mL] | MIC (Citrobacter) [µg/mL] | Ratio Ki [9] | MIC (Staphylococcus aureus [10]) [µg/mL] | MIC (Listeria monocytogenes [11]) [µg/mL] | MIC (Enterococcus faecalis) [µg/mL] | MIC (Listeria monocytogenes [13]) [µg/mL] | MIC (Listeria monocytogenes [14]) [µg/mL] | MIC (Staphylococcus aureus [15]) [µg/mL] | MIC (Streptococcus) [µg/mL] | MIC (Staphylococcus aureus [17]) [µg/mL] | MIC (Listeria monocytogenes [18]) [µg/mL] | SMILES | MIC [12] [µg/mL] | other results
5 | 25 (≈ 61.8 µM) |  |  | > 50 | 109 | 3.5 | 25 (≈ 61.8 µM) | 25 (≈ 61.8 µM) | > 50 |  | 25 (≈ 61.8 µM) | 25 (≈ 61.8 µM) | 25 (≈ 61.8 µM) | 25 (≈ 61.8 µM) | 25 (≈ 61.8 µM) | 25 (≈ 61.8 µM) | 25 (≈ 61.8 µM) | 25 (≈ 61.8 µM) | 25 (≈ 61.8 µM) | O=C1OC(c2ccc(O)c(F)c2)(c2ccc(O)c(F)c2)c2ccc3ccccc3c21 | 25 (≈ 61.8 µM) | MIC (Escherichia coli [20]): > 50 µg/mL; MIC (Listeria monocytogenes [21]): 25 µg/mL (≈ 61.8 µM); MIC (Listeria monocytogenes [22]): 25 µg/mL (≈ 61.8 µM)
6 |  |  |  |  | 42 |  |  |  |  |  |  |  |  |  |  |  |  |  |  | O=C1OC(c2ccc(O)c(F)c2)(c2ccc(O)c(F)c2)c2cccc3cccc1c23 |  | 
7 | 2.5 (≈ 4.46 µM) | > 60 | > 306 | > 25 | 13 | 4.1 | 5 (≈ 8.92 µM) | 1 (≈ 1.78 µM) | > 25 | > 60 | 2.5 (≈ 4.46 µM) | 2.5 (≈ 4.46 µM) | 5 (≈ 8.92 µM) | 1 (≈ 1.78 µM) | 2.5 (≈ 4.46 µM) | 1 (≈ 1.78 µM) | 1 (≈ 1.78 µM) | 2.5 (≈ 4.46 µM) | 5 (≈ 8.92 µM) | O=C1OC(c2ccc(O)c(Br)c2)(c2ccc(O)c(Br)c2)c2ccc(Cl)c3cccc1c23 | 5 (≈ 8.92 µM) | Activity (Vero [23]): 97%; Activity (Vero [24]): 97%; Activity (Vero [25]): 95%; Activity (Vero [26]): 85%; Ki (Thymidylate synthase [19]): 4.1 µM; MIC (Escherichia coli [20]): > 25 µg/mL; Selectivity index (Homo sapiens): < 0.05; MIC (Listeria monocytogenes [21]): 5 µg/mL (≈ 8.92 µM); Activity (Vero [27]): 61%; Activity (Vero [28]): 96%; MIC (Listeria monocytogenes [22]): 2.5 µg/mL (≈ 4.46 µM)
8 |  |  |  |  | 13 |  |  |  |  |  |  |  |  |  |  |  |  |  |  | Cc1cc(O)c(C(C)C)cc1C1(c2cc(C(C)C)c(O)cc2C)OC(=O)c2ccc3ccccc3c21 |  | 
